Calb biofilm kill – mixtures killing C. albicans biofilm | C. albicans biofilm persisters + clotrimazole, fluorescence viability; primary screen in compound mixtures of four per well | inhibition, % at 7.6 µM | 120,000 tested, 0.02% active;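 active = inhibition above 30.3% in the primary screen of four-compound pools, then above 30% when the compound was retested; inconclusive = passed the primary limit but could not be retested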;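 note: compounds exposed to preformed 24 h biofilms for 48 h; 0% = untreated biofilm control and 100% = clotrimazole plus chlorhexidine kill blank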
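System: C. albicans CAF4-2 wild-type biofilms; Medium: RPMI/MOPS medium, pH 7.0; Reagent: Clotrimazole, 50 µg/mL; Times: biofilm formation 24 h, compound exposure 48 h, 37 °C; Detection: 2-h Alamar Blue fluorescence, 535/590 nm excitation/emission; Evaluation: percent inhibition of biofilm viability.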
ROMK mod – modulates human ROMK potassium channel activity; P48048; B-score at 10 µM; AID 1918; 130,000 tested, 2% active; Tet-inducible ROMK, thallium flux fluorescence; actives lie on both sides;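 active = signal ratio slope over the read window, or its plate-corrected B-score, at least 3 SD from the plate mean, either direction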;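 note: B-score of the F/F0 ratio slope over 7 to 12 s after thallium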
Target sequence (P48048 whole entry, looked up): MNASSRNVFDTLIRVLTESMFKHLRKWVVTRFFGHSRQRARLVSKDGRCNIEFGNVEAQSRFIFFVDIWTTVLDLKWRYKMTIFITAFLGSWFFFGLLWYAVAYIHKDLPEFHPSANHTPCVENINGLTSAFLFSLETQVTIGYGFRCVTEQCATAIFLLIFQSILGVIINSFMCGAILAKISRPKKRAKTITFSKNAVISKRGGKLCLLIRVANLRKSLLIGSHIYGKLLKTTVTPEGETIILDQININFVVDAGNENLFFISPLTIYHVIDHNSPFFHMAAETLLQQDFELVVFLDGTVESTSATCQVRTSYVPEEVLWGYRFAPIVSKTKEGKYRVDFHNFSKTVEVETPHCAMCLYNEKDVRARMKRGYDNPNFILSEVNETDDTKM
Pf gametocyte – inhibitors of late stage P. falciparum gametocyte viability. P. falciparum stage V gametocytes, ATP luminescence, 24 h. inhibition, % at 10.9 µM. 150,000 tested, 0.065% active. AID 743093;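 active = inhibition above the mean plus 3 SD of compounds within the control limits, set per campaign, cut at about 38% in these data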;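 note: 0% = DMSO wells and 100% = medium only without gametocytes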
ROMK hit retest – retested hit modulating human ROMK potassium channel | shares compounds with ROMK mod | ROMK thallium flux, fluorescence ratio; stronger effect = lower value | normalized thallium flux (F/F0 slope) at 10 µM | 3,000 tested, 54% active | AID 1917;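 active = Flux at 10 µM at least 3 SD below or above vehicle control mean in one or both replicates; inconclusive = no clear call, values can overlap the other calls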
Numbers without * were called inactive; ? = inconclusive; / = no result shown. Only a selection was taken, and hits are over-represented in it overall.

SMILES	Calb biofilm kill	ROMK mod	Pf gametocyte	ROMK hit retest
O=C(Nn1cnnc1)c1cc(Br)ccc1Cl	/	/	-30	/
CCn1c(/C=C/c2c(C)[nH]c3ccccc23)nc2ccccc2c1=O	1	/	-3	0.047*
COc1cccc(CNC(=O)CCC2CCCN(Cc3ccc4c(c3)CCO4)C2)c1 (stereo not drawn)	28	/	17	/
CC(C)(C)Nc1nc(NN)nc(NC(C)(C)C)n1	/	-5.2*	/	0.051*
CCOC(=O)/C(C#N)=C/C=C1\C=Cc2ccccc2N1CC	2	-1.1	7	/
CC(C)CCNC(=O)C(c1ccc(O)cc1)N(Cc1cccs1)C(=O)C1COc2ccccc2O1 (stereo not drawn)	14	-2.8*	6	0.061*
COc1ccc(Cn2c(-c3ccccc3C)nc3c(c(=O)c4ccccc4n3C)c2=O)cc1	/	/	18	/
C=CCN1C(=O)C(CC(=O)Nc2ccccc2)S/C1=N/c1nccs1 (stereo not drawn)	17	/	4	/
CN(C)S(=O)(=O)c1ccc(C(=O)NCC(=O)N/N=C/c2ccccc2Cl)cc1	4	0.78	-8	/
COc1ccc(Br)cc1C(=O)Nc1ccc(C(=O)O)cc1	11	-0.28	17	/
CCC(C(=O)O)N1C(=O)/C(=C/C(C)=C/c2ccccc2)SC1=S (stereo not drawn)	24	/	14	/
N#CCC(=O)Nc1ccc(C(=O)Nc2cccc(S(N)(=O)=O)c2)cc1	30	/	-9	/
CC[C@H](C)[C@H](NC(N)=O)C(=O)NCCc1ccc(OC)c(OC)c1	18	0.36	26	/
O=C(Nc1ccc(F)cc1)N1CCN(C/C=C/c2ccccc2)CC1	/	/	-13	/
CC1=Nc2cccc([N+](=O)[O-])c2NC(=O)C1	16	0.92	19	/
O=S(=O)(Nc1ccncc1)c1ccc(Cl)c(Cl)c1	/	/	-12	/
CC(=O)N/C(=C\c1cccc([N+](=O)[O-])c1)C(=O)NC1CCCCC1	16	0.031	3	/
Cc1ccccc1-n1sc2cc(F)ccc2c1=O	13	-4.7*	35	0.057*
CCCCc1ccc(NC(=O)c2ccc(N(C)S(C)(=O)=O)cc2)cc1	12	/	-7	/
COc1ccc2c(c1)O[C@@]1(CCCC[C@@H]1C)CC2=O	/	/	-1	/
CCOCCCNC(=O)/C(C#N)=C/c1ccc(C(=O)OC)cc1	-7	-2.2*	7	0.045*
CC(=O)Nc1ccc(S(=O)(=O)Nc2ccc(C)c([N+](=O)[O-])c2)cc1	2	-0.46	-6	/
Cc1ccc(S(=O)(=O)n2[nH]c(=O)c(CCO)c2C)cc1	10	-0.12	9	/
CCN(CC)c1ccc2ccc(=O)oc2c1	47	-0.19	/	/
COc1ccc(NC(=O)c2cccc([N+](=O)[O-])c2)cc1	29	0.17	5	/
SMILES	Calb biofilm kill	ROMK mod	Pf gametocyte	ROMK hit retest
O=C(COc1ccc(Cl)cc1Cl)N/N=C/c1ccc(OC2OC(CO)C(O)C(O)C2O)cc1 (stereo not drawn)	23	/	-1	/
CC(C)c1nc(SCC(=O)Nc2c[nH]c(=O)[nH]c2=O)c2cnn(-c3ccccc3)c2n1	-1	0.42*	-22	0.085
COc1ccc(Cl)cc1NS(=O)(=O)c1ccc(OC)c(OC)c1	15	-3.1*	14	0.075
CCCC(=O)NC(=S)Nc1ccc(S(=O)(=O)N2CCc3ccccc32)cc1	/	/	-9	/
CC1CCC(C(C)C)C(OC(=O)COC(=O)c2cccn2C)C1 (stereo not drawn)	/	/	-3	/
CCO[C@@H]1OC(C(=O)N2CCN(C)CC2)=C[C@H](c2coc3ccccc3c2=O)[C@H]1CCCO	24	/	/	/
COc1cccc2cc(C(=O)NCCc3c[nH]c4ccccc34)c(=O)oc12	14	0.59	-10	/
CSc1nnc(C)c(/C=C/Nc2ccc(F)cc2F)n1	10	0.56	-15	/
Cc1ccc(-c2nnc(CSc3nnc(COc4ccccc4)n3-c3ccccc3)o2)cc1	/	-3.5*	9	0.053*
CCOc1cccc(NC(=O)CSc2nc(C)c3c(c2C#N)CCCC3)c1	/	/	1	0.076
O=C(c1nc2ccc(Cl)cn2c1CNCCn1ccnc1)N1CCCCCCC1	5	-0.037	12	/
CN(C)c1ccc(/C=c2\sc3n(c2=O)CCCN=3)cc1	/	-4.4*	11	0.054*
N#Cc1c(N)n(-c2ccccc2)c(=O)c2cc([N+](=O)[O-])ccc12	15	0.45	-5	/
CCCNC(=O)c1ccccc1NC(=O)c1ccccc1SC	13	0.062	15	/
Cc1cc(C)n2nc(/C(C#N)=C/c3ccccn3)c(C#N)c2n1	13	-2.4*	4	0.044*
O=C(c1ccccc1)c1nn(-c2ccc(Cl)cc2)cc1C(=O)c1cc2ccccc2oc1=O	/	-1.3	-61	/
COc1ccc(OCC(=O)NNc2c3ccccc3nc3ccccc23)cc1	/	/	-2	?
CN(C)c1ccc(N=Nc2nc3ccccc3n2C)cc1	8	/	49*	/
COc1cccc(Cn2cc(N)cn2)c1	13	0.031	-41	/
COc1ccc(-c2cc3cc(OC)c(OC)cc3c(C)n2)cc1C	13	/	0	/
